ChEMBL document CHEMBL1126643, “Synthesis and evaluation of 2-pyridinone derivatives as HIV-1-specific reverse transcriptase inhibitors. 4. 3-[2-(Benzoxazol-2-yl)ethyl]-5-ethyl-6-methylpyridin-2(1H)-one and analogues” (J Med Chem, 1993)

Assays:
[1] = molecular target: T1, Human immunodeficiency virus type 1 reverse transcriptase (Human immunodeficiency virus 1, UniProt Q72547); experiment: Tested for inhibition against HIV-1 RT (used (poly)rC-(oligo)dG as the template)
[2] = molecular target: Human immunodeficiency virus type 1 reverse transcriptase (Human immunodeficiency virus 1) (UniProt Q72547); experiment: Cell culture inhibitor concentration required to inhibit the spread of HIV-1 strain III B infection in MT-4 human T-lymphoid cells; type: functional, cell-based
[3] = molecular target: T1, Human immunodeficiency virus type 1 reverse transcriptase; experiment: Inhibition against HIV-1 RT (used (poly)rC-(oligo)dG as the template); not characterized
[4] = Percent unbound determined for whole normal human plasma; type: functional
Summary of the method: (§1)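 Compound from 1 mM DMSO stock added to pH 7.4 phosphate/NaCl buffer with human plasma (10-fold diluted plasma), initial compound 10 μM; triplicate aliquots centrifuged through filter tubes, filtrate analysed by HPLC.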

[5] = Plasma equilibrium dissociation constant was determined; type: functional, cell-free, Homo sapiens; summary of the method: as §1
[6] = Half life was determined; type: ADME; details: 0.1 N HCl in 90% ethanol
Summary of the method: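 Acid hydrolysis: stock aliquot added to stirred ethanol/1 N HCl (8.9:1.0 mL) at 37 °C; aliquots withdrawn at intervals, quenched into pH 7.7 0.1 M MES buffer and analysed by HPLC.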

| SMILES | IC50 [1] [nM] | also measured |
| --- | --- | --- |
| Cc1nc(O)c(CCc2nc3ccccc3o2)cc1CO | 3400 |  |
| Cc1nc(O)c(CCc2nc3ccccc3o2)cc1N(C)C | 1850 |  |
| CCc1cc(CCc2nc3cc(F)ccc3o2)c(=O)[nH]c1C | 1700 |  |
| COCc1cc(CCc2nc3ccccc3o2)c(=O)[nH]c1C | 2100 |  |
| CCc1cc(CCc2ccc3ccccc3c2)c(=O)[nH]c1C | 8400 |  |
| CCC1=C(C)NC(N)C(CCc2nc3ccccc3o2)=C1 (stereo not drawn) | 100000 |  |
| CCc1cc(CCc2nc3c(Cl)ccc(Cl)c3o2)c(S)nc1C | 30 | IC95 [2]: 100 nM |
| CCc1cc(Cc2nc3ccccc3o2)c(O)nc1C | 45000 |  |
| Cc1[nH]c(=O)c(CCc2nc3ccccc3o2)cc1C(N)=O | 41500 |  |
| CCc1cc(CCc2nc3cccc(Cl)c3o2)c(S)nc1C |  | IC95 [2]: 200 nM |
| CCc1cc(CCc2cc3cnccc3o2)c(O)nc1C | 13500 |  |
| CCc1cc(OCC(=O)Nc2ccccc2O)c(O)nc1C |  | IC50 [3]: not characterized |
| CCc1cc(CCc2nc3cccc(F)c3o2)c(O)nc1C | 37 | Unbound [4]: 1.4%; Kd [5]: 8160 nM |
| CCc1cc(CCc2nc3cccc(F)c3o2)c(S)nc1C |  | IC95 [2]: 200 nM |
| CCc1cc(CCc2nc3c(Cl)ccc(Cl)c3o2)c(O)nc1C |  | Unbound [4]: 0.1%; Kd [5]: 760 nM; IC95 [2]: 50 nM |
| CCc1cc(S(=O)(=O)Cc2nc3c(Cl)ccc(Cl)c3o2)c(O)nc1C | 205 |  |
| Cc1cc(CCc2nc3ccccc3o2)c(O)nc1C | 170 |  |
| CCc1cc(CCc2ccccn2)c(O)nc1C | 260000 |  |
| CCc1cc(CCc2nc3cccc(Cl)c3o2)c(O)nc1C | 39 | Unbound [4]: 0.7%; Kd [5]: 4160 nM; IC95 [2]: 100 nM |
| CCc1cc(/C=C\c2nc3ccccc3o2)c(=O)[nH]c1C | 3000 |  |
| CCc1cc(CCc2nc3c(F)ccc(F)c3o2)c(=S)[nH]c1C | 15 |  |
| CCc1cc(CCc2nc3c(F)ccc(F)c3o2)c(O)nc1C | 14 | Unbound [4]: 3%; Kd [5]: 18200 nM; IC95 [2]: 50 nM |
| CCc1cc(CCc2nc3c(C)ccc(C)c3o2)c(S)nc1C |  | IC95 [2]: 200 nM |

| SMILES | IC50 [1] [nM] | also measured |
| --- | --- | --- |
| Cc1nc(O)c(CCc2nc3ccccc3o2)cc1C#N | 310 |  |
| CCc1c[nH]c(=O)c(CCc2nc3ccccc3o2)c1 | 177 |  |
| CCc1cc(CCc2ncc(-c3ccccc3)o2)c(O)nc1C | 385 |  |
| CCc1cc(CCc2ccc3ccccc3n2)c(O)nc1C | 2450 |  |
| CCc1cc(CCc2nc3ccccc3o2)c(S)nc1C | 24 | IC95 [2]: 200 nM |
| CCc1cc(NCC(=O)Nc2ccccc2O)c(O)nc1C |  | IC50 [3]: not characterized |
| CCc1cc(OCc2nc3c(Cl)ccc(Cl)c3o2)c(=O)[nH]c1C | 88 | half-life [6]: 11 min |
| CCc1cc(CCc2nc3c(Cl)ccc(Cl)c3o2)c(=O)[nH]c1C | 14 |  |
| CCc1cc(CCCc2nc3ccccc3o2)c(O)nc1C | 16000 |  |
| CCc1cc(CCc2nc3ccccc3o2)c(O)nc1C | 23 | half-life [6]: 218 min; Unbound [4]: 4%; Kd [5]: 21600 nM; IC95 [2]: 100 nM |
| CCc1cc(CNc2nc3ccccc3o2)c(O)nc1C | 1250 | IC95 [2]: 10000 nM |
| CCc1cc(CCc2nc3c(F)ccc(F)c3o2)c(S)nc1C |  | IC95 [2]: 200 nM |
| CCc1cc(CCc2nc3c(Cl)cccc3o2)c(O)nc1C | 62 | Unbound [4]: 3%; Kd [5]: 17600 nM; IC95 [2]: 100 nM |
| CCc1cc(NCc2nc3c(Cl)ccc(Cl)c3o2)c(O)nc1C [L-697661] | 20 | half-life [6]: 17 min; Unbound [4]: 0.4%; IC95 [2]: 100 nM |
| CCc1cc(CCc2nc3cccc(C)c3o2)c(=O)[nH]c1C | 40 |  |
| CCc1cc(CCC(=O)Nc2c(O)cc(Cl)cc2Cl)c(O)nc1C | > 300000 |  |
| CCCc1cc(CCc2nc3c(Cl)ccc(Cl)c3o2)c(=O)[nH]c1C | 34 |  |
| CCc1cc(/C=C/c2nc3ccccc3o2)c(O)nc1C | 5900 |  |
| CCCc1cc(CCc2nc3ccccc3o2)c(O)nc1C | 83 |  |
| CCc1cc(CCc2nc3cccc(F)c3o2)c(=S)[nH]c1C | 43 |  |
| CCc1cc(NCc2nc3ccccc3o2)c(O)nc1C |  | half-life [6]: 35 min; IC95 [2]: 800 nM |
| CCc1cc(CCc2nc3ccc(F)cc3o2)c(O)nc1C | 442 |  |
| CCc1cc([S+]([O-])Cc2nc3c(Cl)ccc(Cl)c3o2)c(O)nc1C (stereo not drawn) | 1400 |  |

| SMILES | IC50 [1] [nM] | also measured |
| --- | --- | --- |
| CCc1cc(CCc2nc3ccc(C)cc3o2)c(=O)[nH]c1C | 172 |  |
| CCc1cc(CCC2=NC3CCCCC3O2)c(=O)[nH]c1C (stereo not drawn) | 58 |  |
| CCc1cc(CCc2nc3c(C)cccc3o2)c(O)nc1C |  | Unbound [4]: 0.4%; Kd [5]: 2450 nM; IC95 [2]: 100 nM |
| Cc1nc(O)c(CCc2nc3ccccc3o2)cc1-c1ccccc1 | 1100 |  |
| CCc1cc(CCc2ccccc2)c(=O)[nH]c1C | 50000 |  |
| CCc1cc(OCc2nc3ccccc3o2)c(=O)[nH]c1C | 191 | half-life [6]: 12 min |
| CCc1cc(OCc2nc3c(Cl)ccc(Cl)c3o2)c(O)nc1C |  | IC95 [2]: 200 nM |
| CCc1cc(CCc2nc3c(C)ccc(C)c3o2)c(=S)[nH]c1C | 52 |  |
| CCc1cc(CCc2nc3c(F)cccc3o2)c(S)nc1C |  | IC95 [2]: 100 nM |
| Cc1cc(CCc2nc3c(Cl)ccc(Cl)c3o2)c(=O)[nH]c1C | 97 |  |
| CCc1cc(CCc2cc3ccccc3o2)c(O)nc1C | 130 |  |
| CCc1cc(SCc2nc3c(Cl)ccc(Cl)c3o2)c(=O)[nH]c1C | 11 | half-life [6]: 34 min |
| CCc1cc(SCc2nc3c(Cl)ccc(Cl)c3o2)c(O)nc1C |  | IC95 [2]: 50 nM |
| CCc1cc(CCc2nc3c(Cl)cccc3o2)c(S)nc1C | 30 |  |
| CCc1cc(CCc2nc3c(C)ccc(C)c3o2)c(O)nc1C |  | Unbound [4]: 0.2%; Kd [5]: 1210 nM; IC95 [2]: 300 nM |
| Cc1[nH]c(=O)c(CCc2nc3ccccc3o2)cc1C(C)C | 48 |  |
| CCc1cc(CCc2nc3c(C)cccc3o2)c(=O)[nH]c1C | 33 |  |
| CCc1cc(CCc2nc3c(F)cccc3o2)c(O)nc1C | 15 | Unbound [4]: 4%; Kd [5]: 24000 nM; IC95 [2]: 50 nM |
| CCc1cc(CCc2nc3cccc(Cl)c3o2)c(=S)[nH]c1C | 29 |  |
| CCc1cc(NCC(=O)Nc2c(O)cc(Cl)cc2Cl)c(O)nc1C | > 300000 |  |
| CCc1cc(CCc2nc3c(F)cccc3o2)c(=S)[nH]c1C | 13 |  |
| CCc1cc(CCc2nc3c(C)ccc(C)c3o2)c(=O)[nH]c1C | 28 |  |
| CCc1cc(CCC(=O)Nc2ccccc2O)c(=O)[nH]c1C | 5400 |  |
